Bioassay records: PubChem BioAssay, several laboratories
Most compounds without a hit are left out; they make up all but 2.1% or so of the library.
CRFBP-R2 agonist = CRF-BP/CRF-R2 complex agonism | HEK293 CRF-R2/CRF-BP, calcium dye fluorescence (FLIPR); percent of saturating CRF peptide response | activation, % at 13.2 µM | 350,000 tested, 0.46% active | AID 588473;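 active means activation of at least 50%, plus an integration ratio under a set limit after plate pattern correction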;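 further: plate controls were neutral control wells without compound for no effect and CRF at EC100 for full effect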
IMP-1 inhibitor = inhibitors of Pseudomonas aeruginosa IMP-1 metallo-beta-lactamase. inhibition, % at 5.6 µM. 290,000 tested, 0.45% active. AID 1556. purified IMP-1, nitrocefin hydrolysis, epi-absorbance fluorescence;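 active means inhibition above the mean plus 3 SD of all compounds in the same screening run, cut at about 4.5% in these data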;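 further: 0% = IMP-1 with DMSO and 100% = DMSO wells lacking enzyme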
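assay system = purified recombinant IMP-1 metallo-beta-lactamase enzyme | schedule = 15 min preincubation plus 25 min reaction at 25 °C | signal = Epi-absorbance fluorescence, 480 nm excitation, 530 nm emission | read-out basis = percent inhibition from optical density relative to buffer-blank wells | controls = IMP-1 with DMSO as 0%, enzyme-free DMSO as 100%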
TRPML3 agonist = agonists of human TRPML3 channel. Q8TDD5. HEK293 TRPML3-YFP, Fluo-8 calcium fluorescence; 100% = the carbachol control signal. activation, % at 3 µM. 220,000 tested, 0.29% active;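 active means activation above its plate's cutoff, the mean activation of the plate's test wells plus 3 SD, cut at about 12% in these data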;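 further: 0% = DMSO only wells and 100% = carbachol wells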
Target sequence (Q8TDD5 whole entry, looked up): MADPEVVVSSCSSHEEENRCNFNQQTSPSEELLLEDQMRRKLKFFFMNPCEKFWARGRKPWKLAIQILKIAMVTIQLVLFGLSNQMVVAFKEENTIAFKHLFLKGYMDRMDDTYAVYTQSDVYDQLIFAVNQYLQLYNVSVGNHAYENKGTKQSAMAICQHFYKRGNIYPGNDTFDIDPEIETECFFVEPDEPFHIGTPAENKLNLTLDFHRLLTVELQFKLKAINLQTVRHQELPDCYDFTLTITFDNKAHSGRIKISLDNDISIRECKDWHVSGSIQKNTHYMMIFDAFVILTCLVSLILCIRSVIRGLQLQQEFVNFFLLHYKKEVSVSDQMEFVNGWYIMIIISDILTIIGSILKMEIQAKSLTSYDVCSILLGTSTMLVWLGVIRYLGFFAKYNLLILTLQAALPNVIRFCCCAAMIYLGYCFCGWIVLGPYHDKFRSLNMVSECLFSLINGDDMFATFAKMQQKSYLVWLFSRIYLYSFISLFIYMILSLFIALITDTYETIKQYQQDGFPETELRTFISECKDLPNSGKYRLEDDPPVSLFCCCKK
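Material: TRPML3-YFP stable HEK293 cells | Dosing: One concentration, 3 µM nominal, 0.3% DMSO | Timing: 125 s total fluorescence read per well | Technique: Fluo-8 calcium dye fluorescence, ex 470-495, em 515-575 nm | Measure: Percent activation from peak-to-basal fluorescence ratio, scaled between DMSO and carbachol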
CRFBP-R2 block = antagonists of CRF-binding protein/CRF-R2 receptor complex | HEK293 CRF-R2/CRF-BP, CRF-induced calcium fluorescence | inhibition, % at 11.8 µM | 350,000 tested, 0.59% active;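 active means inhibition of the ligand-induced calcium signal above about 50% at the single tested concentration, limit read from the data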
TRPN1 ag = zebrafish TRPN1 (NompC) channel agonism; activation, % at 3 µM; HEK293 zebrafish TRPN1-YFP, Fluo-8 calcium fluorescence; 100% = response to 87 µM carbachol; 220,000 tested, 0.18% active;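 active means activation above its plate's cutoff, the mean activation of test wells on that plate plus 3 SD, cut at about 19% in these data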;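 further: 0% = DMSO alone and 100% = 87 µM carbachol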
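Material – zebrafish TRPN1-YFP in HEK293 cells · Doses – 3 µM single point · Schedule – dye 1 h 37 °C plus 30 min RT · Signal – Fluo-8 calcium fluorescence, excitation 470-495 nm, emission 515-575 nm · Read-out – % activation versus carbachol response · Control set – carbachol high, DMSO low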
VIM-2 inh = blocks Pseudomonas aeruginosa VIM-2 metallo-beta-lactamase; inhibition, % at 5.6 µM; 290,000 tested, 0.89% active; AID 1527; purified VIM-2, nitrocefin hydrolysis, epi-absorbance fluorescence;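 active means inhibition above the mean of all tested compounds plus 3 SD, cutoff set per screening run, cut at about 7.5% in these data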;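 further: red hydrolysis product quenches plate fluorescence so inhibitors raise well fluorescence; 0% = enzyme with DMSO and 100% = DMSO without enzyme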
An asterisk follows results filed as active; · = no result shown.

SMILES | CRFBP-R2 agonist | IMP-1 inhibitor | TRPML3 agonist | CRFBP-R2 block | TRPN1 ag | VIM-2 inh
COc1c(Cl)cc(Cl)cc1CNc1ccc(S(N)(=O)=O)cc1 | 0 | 0 | 0 | 58* | 0 | 0
COc1cccc(C(=O)/C=C/Nc2ccc(S(=O)(=O)Nc3onc(C)c3C)cc2)c1 | 0 | -1 | -1 | 23 | 1 | -1
O=C(CNC(=O)C12CC3CC(CC(C3)C1)C2)N/N=C\c1ccccn1 | -3 | -2 | 1 | -24 | 2 | -3
Cc1nn(-c2ccccc2)c(OC(=O)c2cccs2)c1S(=O)(=O)c1ccc([N+](=O)[O-])cc1 | 6 | 4.8* | 1 | 8 | 1 | -1
N#Cc1ccc(NC(=O)Cn2cnc(S(=O)(=O)N3CCc4ccccc43)c2)cc1 | -1 | -2 | · | -4 | · | -6
CC1C/C(=N\NC(=O)c2ccc([N+](=O)[O-])cc2)CC(C)(C)C1 (centres undefined) | 5 | -4 | 1 | 72* | 1 | -3
O=[N+]([O-])c1ccc(O)c(/C=N\N=C2c3ccccc3-c3ccccc32)c1 | 84* | -2 | 1 | 74* | 0 | -2
CSCC[C@H](NC(=O)C1CCN(S(=O)(=O)c2ccc(C)cc2)CC1)C(=O)NCc1ccco1 | -4 | 5.9* | -1 | 4 | -2 | -2
CC(C)Cn1nc(C(=O)Nc2cccc(C(=O)NC3CC3)c2)c2ccccc2c1=O | -2 | · | · | -2 | · | ·
NC(=S)c1cc2cc(Cl)ccc2oc1=O | -1 | 7.0* | 0 | 5 | 0 | 2
Cc1ccc(S(=O)(=O)NCCNC(=O)c2ccc(C)nc2)cc1 | 1 | -2 | · | 4 | · | -2
COc1ccc(O)c(/C=C2/SC(=S)N(Cc3ccccc3)C2=O)c1 | 74* | -5 | · | -74 | · | -1
CCc1nc(NC(=O)Cc2csc(C)n2)sc1C(=O)OC | -1 | -2 | · | -1 | · | -2
CCC(CO)[n+]1c(C)cc(/C=C2\Sc3ccccc3N2Cc2ccccc2)cc1C (centres undefined) | 77* | 9.9* | 2 | -103 | 1 | -1
Cn1c(=O)c2sccc2n2c(CCCC(=O)NCc3cccnc3)nnc12 | -1 | -3 | · | 12 | · | 11*
CCCCCCCCCSc1n[nH]c(N)n1 | -1 | -4 | 0 | 69* | 0 | -2
Cc1cc(C(=O)COc2cccnc2[N+](=O)[O-])c(C)n1Cc1cccs1 | 4 | -3 | 2 | 0 | 4 | -1
O=C(O)c1sccc1OCc1ccccc1 | -1 | -5 | 1 | -2 | 2 | 0
CC(Sc1nnc(-c2ccco2)n1C)C(=O)Nc1nccs1 (centres undefined) | 1 | · | · | 0 | · | ·
Cc1ccc(-c2nc3c(c(SCC(=O)N4CCOCC4)n2)Cc2c(CO)cnc(C)c2O3)cc1 | 2 | 8.9* | · | -9 | · | 3
CCOC(=O)C(C)Sc1nnc2c3ccccc3n(C)c2n1 (centres undefined) | -2 | -5 | · | 11 | · | 8.8*
COc1ccc(N2CC(NS(=O)(=O)c3cccs3)CC2=O)cc1OC (centres undefined) | 1 | · | · | -2 | · | ·
COc1cc(/C=N/N2C(=O)CSC2=S)cc(Br)c1O | 31 | -4 | 24* | -47 | 41* | 3
CCN(CC)CCNC(=O)CN1C(=O)CSc2ccc(S(=O)(=O)N3CCOCC3)cc21 | -1 | · | · | -24 | · | ·
CC[C@]12C(=O)N(C)C[C@H]([C@@H]3C(=O)N(Cc4ccccc4)C(=O)[C@@H]31)N2C(=O)c1ccc(C(F)(F)F)cc1 | -1 | · | · | -1 | · | ·
SMILES | CRFBP-R2 agonist | IMP-1 inhibitor | TRPML3 agonist | CRFBP-R2 block | TRPN1 ag | VIM-2 inh
COc1ccc(N(C(=O)CNC(=O)c2cccs2)C(C(=O)NCC2CCCO2)c2ccc(OC)c(OC)c2)cc1 (centres undefined) | -2 | -3 | 0 | 11 | 0 | -3
CCOC(=O)/C=c1\s/c(=C\c2ccc3c(c2)OCCO3)c(=O)n1CC(=O)NCC1CCCO1 (centres undefined) | 4 | 4.7* | 1 | 26 | 0 | 3
C=CCN(CC(=O)NCc1ccccc1)C(=O)c1csnn1 | 4 | -2 | 0 | 87* | 0 | -1
COC(=O)c1ccc2c(c1C(=O)OC)CN(S(=O)(=O)C(C)(C)C)[C@H]2CCO | 0 | · | · | -20 | · | ·
Cc1ccc(NC(=O)C(CC(C)C)NC(N)=O)cc1 (centres undefined) | 1 | -3 | 1 | -32 | 0 | -3
C#CC[N+](C)(C)CCCCCCCC | 275* | -2 | 0 | -281 | 1 | -1
CCOC(=O)CC1C(=O)NCCN1c1nc2c(C)cccn2c(=O)c1/C=C1\SC(=S)N(CC(C)C)C1=O (centres undefined) | · | -2 | 12* | · | 36* | 0
COCCNC(=O)CN(CC1CCCO1)C(=O)CCC(=O)Nc1ccccn1 (centres undefined) | -1 | -4 | 1 | 57* | 2 | -2
Cc1ccc(-c2csc(Nc3ccc(C(=O)O)cc3)[n+]2Cc2ccccc2)cc1 | -7 | -1 | 1 | 69* | 0 | -2
O=C(Cn1nc(Cl)nc1Cl)Nc1ccccc1 | -1 | -3 | 0 | 61* | 0 | -2
COc1cccc(N=Cc2c[nH][nH]c2=O)c1 | 0 | -5 | 0 | 1 | 0 | 1
Cc1c(Cl)ccc2c1NC(=O)C21NC(CCC(N)=O)[C@H]2C(=O)N(c3ccc(Cl)cc3)C(=O)[C@H]21 (some centres undefined) | -2 | -5 | 0 | 50* | 3 | -3
Cc1c(C(=O)Nc2cccc([N+](=O)[O-])c2)sc2ncn(CC(=O)N3CCOCC3)c(=O)c12 | 2 | -1 | · | 87* | · | -1
Cc1ccc[n+](-c2nc([O-])sc2C=O)c1 | 92* | 1 | 3 | -55 | 7 | 4
Cc1cc(Nc2ccccc2C(=O)O)n(-c2ccc([N+](=O)[O-])cc2)n1 | -5 | -1 | -1 | 15 | -2 | 1
COc1ccc2cc(C#N)c(SCC(=O)N3CCCC3)nc2c1 | 0 | -1 | 1 | -10 | 0 | -3
COc1cccc(C(=O)N2CCC(C(=O)NCc3ccc(C)cc3)CC2)c1 | 0 | 0 | · | -16 | · | 0
CN(C)c1nc(C(=O)O)nc(N2CCOCC2)n1 | 1 | -4 | 0 | 1 | 0 | -3
O=C(NCc1ccccc1)C1=C[C@@H](c2ccc(Br)cc2)C[C@@H](OCc2ccc(CO)cc2)O1 | 0 | -2 | 0 | 8 | -1 | -1
CCOc1ccccc1NS(=O)(=O)c1cn(C)nc1C | -1 | 1 | 1 | -1 | 0 | 2
COc1cccc(CN2CCNC(=O)C2CC(=O)NCCc2nc(C)c(C)s2)c1OC (centres undefined) | 4 | -1 | -1 | 5 | -1 | 1
CC(C)(C)CC(C)(C)SSc1n[nH]c(=S)s1 | -2 | · | · | 17 | · | ·
CCn1c(=N)c(S(=O)(=O)c2ccccc2)cc2c(=O)n3ccccc3nc21 | 12 | -5 | 1 | 4 | 2 | -3
C=CCNC(=S)NNC(=O)c1ccc(OCC)cc1 | 7 | -2 | 0 | 109* | 1 | -4
CC(C)n1cc(C(N)=S)c(=O)n(Cc2ccccc2)c1=O | 0 | 6.3* | · | -10 | · | 0
